High-throughput results deposited in PubChem by The Scripps Research Institute Molecular Screening Center.
PRMT1 inh: PRMT1 (human) inhibition, primary screen. hit rate 1.3% among 370,000. AID 652257. Q99873. inhibition, % at 2.79 µM. recombinant PRMT1, activity-based probe fluorescence polarization;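 active = inhibition above about 21% made by adding two undisclosed values, limit read from the data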
Target sequence (Q99873 whole entry, looked up): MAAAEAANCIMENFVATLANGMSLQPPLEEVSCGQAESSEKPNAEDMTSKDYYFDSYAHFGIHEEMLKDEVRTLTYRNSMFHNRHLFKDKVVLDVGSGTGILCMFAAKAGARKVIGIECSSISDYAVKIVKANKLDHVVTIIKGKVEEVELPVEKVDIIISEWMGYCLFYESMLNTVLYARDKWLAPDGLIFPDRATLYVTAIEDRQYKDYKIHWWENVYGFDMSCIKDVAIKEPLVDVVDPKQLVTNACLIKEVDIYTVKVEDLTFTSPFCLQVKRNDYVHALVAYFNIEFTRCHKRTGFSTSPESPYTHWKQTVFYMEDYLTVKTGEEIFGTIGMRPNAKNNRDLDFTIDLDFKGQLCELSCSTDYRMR
mABHD4 FP: inhibitors of mouse ABHD4; Q8VD66; purified mABHD4, FP-Rh probe fluorescence polarization; inhibition, % at 8.92 µM; hit rate 0.54% among 370,000;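 active = inhibition exceeding the mean over every tested compound plus 3 SD, cut at about 30% in these data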
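Material: mouse ABHD4 enzyme, wild type; Benchmarks: S159A mutant high control, sample median low control; Buffer or medium: HEPES pH 7.0, NaCl, Pluronic buffer; Signal: fluorescence polarization; Read-out: percent inhibition of probe binding, normalized to plate controls; Timing: pre-incubation 45 min, probe exposure 60 min, at 25 °C; Dosing: 8.92 µM, single dose.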
TCR-CD3 inh: human TCR-CD3 binding inhibition | TAMRA-labeled TCR probe fluorescence, biochemical | inhibition, % at 9.4 µM | hit rate 0.37% among 360,000; in the data active = inhibition above about 19%;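 also: recombinant mutant TCR 2C K166C tagged with TAMRA read by polarization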
rCAG binder: binds r(CAG) RNA repeats. r(CAG) RNA repeat, TO-PRO-1 dye displacement fluorescence. inhibition, % at 3 µM. hit rate 1.3% among 370,000. AID 651821;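 active = inhibition above the plate cutoff, the mean of all test compounds on that plate plus 3 SD, cut at about 35% in these data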;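 also: higher means more dye released from RNA so lower well fluorescence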
SIAE primary: blocks human sialic acid acetylesterase. AID 1053197. hit rate 0.69% among 370,000. Q9HAT2. inhibition, % at 9.66 µM. SIAE FP-Rh probe binding, fluorescence polarization;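 active = inhibition above a cutoff: mean of compounds within the control limits plus 3 SD of those, cut at about 17% in these data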
Hits are given with their value; . = inactive; / = no result shown. The list is not random: actives were taken first. Their share in the collection is about 3.3%.

SMILES | PRMT1 inh | mABHD4 FP | TCR-CD3 inh | rCAG binder | SIAE primary
COc1ccc(CCC(=O)NCC(c2ccco2)N2CCc3ccccc32)cc1 (stereo unspecified) | . | . | . | . | .
CCOc1ccccc1C(O)C1=CC(=O)c2ccccc2C1=O (stereo unspecified) | . | 42.8 | . | 37.9 | .
CCOC(=O)c1c(N2C(=O)CC(Sc3ccccc3C(=O)O)C2=O)sc(C)c1C (stereo unspecified) | 49.2 | . | . | . | .
Cc1sc(N)c(C(=O)c2ccccc2)c1C | 41 | . | . | . | .
N#Cc1c(N)n[nH]c1-c1cc2c([nH]1)CCCC2 | . | . | . | . | .
O=C(O)CCNc1cc(N2CCN(C(=O)c3ccco3)CC2)c2noc3c2c1C(=O)c1ccccc1-3 | 25 | 49 | 34 | 68 | 30
COc1cc(OC)c(NC(=O)CN(C)S(=O)(=O)c2ccc3[nH]c(=O)oc3c2)cc1Cl | . | . | 20 | . | .
O=C(NC1CCCCN(Cc2ccc(OC(F)(F)F)cc2)C1=O)c1cccc(C(F)(F)F)c1 (stereo unspecified) | . | . | / | . | .
O=S(=O)(Nc1ccc(S(=O)(=O)N2CCCCCC2)cc1)c1cccs1 | . | . | . | . | .
CCC(C)NC(=O)CN1C(=O)C2CCCCN2C(=O)c2ccccc21 (stereo unspecified) | . | . | / | . | .
CC(=O)OC12CCCN(C1)/C(=C/c1cccc(N(C)C)c1)C2 (stereo unspecified) | . | . | / | . | .
O=C(/C=C/c1ccccc1)NC(NC(=S)Nc1ccc(Cl)cc1)C(Cl)(Cl)Cl (stereo unspecified) | . | . | 25.6 | . | .
CSc1sc(-c2ccnc(=S)[nH]2)c(-c2ccccc2)c1C#N | . | . | . | . | .
Nn1cc(-c2ccccc2)nc1SCC(=O)Nc1ccc(S(N)(=O)=O)cc1 | 23.1 | . | . | . | .
COCCCN1C(=O)[C@H](CC(=O)NCc2ccccc2)[C@]2(C(=O)OC)CCCCC=C12 | . | . | / | . | .
Cc1ccc(CNC(=O)c2cn(C)c(=O)c3c2c2ccccc2n3C)o1 | 22 | . | . | . | .
CN(C)CCCN(C(=O)CCc1ccccc1)c1nc2c(F)cccc2s1 | . | . | . | . | .
Cn1c(CC(=O)Nc2ccc(Cl)c(Cl)c2)n[nH]c1=S | . | . | . | . | .
Cn1cccc1C(=O)N1CCN(S(=O)(=O)c2ccc(F)cc2)CC1 | . | . | / | . | .
OCCN1CCN(C(=S)c2ccc(Br)cc2)CC1 | 22 | . | . | . | .
OC(c1ccccc1)(c1ccccc1)C1CCN(CCCNc2ccccc2F)CC1 | . | . | / | . | .
COc1ccc(CNc2cccc3[nH]c(C(F)(F)F)nc23)cc1 | . | . | . | 42 | .
Cc1cc(OC(=O)c2c(C)cc(OC(=O)c3c(C)cc(O)cc3O)cc2O)cc(O)c1C(=O)O | . | . | . | 68.8 | .
COc1ccc(CN2C(=O)[C@@](O)(c3cccn3C)c3cc(Br)ccc32)cc1 | . | . | / | . | .
O=C(NCCN1C(=O)C2C3C=CC(C3)C2C1=O)c1cc(F)cc(F)c1 (stereo unspecified) | . | . | / | . | .
SMILES | PRMT1 inh | mABHD4 FP | TCR-CD3 inh | rCAG binder | SIAE primary
CCCC(=O)N(C1CC(C)C(C#N)(C#N)C1(C#N)C#N)N(C)C (stereo unspecified) | 21.8 | . | . | . | .
Nc1[nH]c(C(=O)c2ccccc2)c(-c2cccc3ccccc23)c1C(=O)c1c(-c2ccccc2)[nH]c2ccccc12 | . | . | / | / | .
Cc1ccc(/C=C/C(=O)c2ccc(O)cc2)cc1 | . | . | . | . | .
Cc1cccc(NS(=O)(=O)c2ccc(NS(=O)(=O)c3cccs3)cc2)c1 | . | . | . | . | .
COc1ccc(C(=O)Nc2ccccc2C(=O)O)cc1NC(=O)C(c1ccccc1)c1ccccc1 | . | . | . | 81.8 | .
CC(C)(C)OC(=O)C1[C@H](O)C=CC[C@H]1S(=O)c1ccccc1 (stereo partly specified) | . | . | / | / | .
COc1ccccc1NC1=C(NC(C)=O)C(=O)c2ccccc2C1=O | 24.6 | . | . | . | .
COC(=O)N/N=C/c1cc(OC)c(O)c([N+](=O)[O-])c1 | . | . | . | . | .
COc1cc(C(=O)NC2CCCCN(Cc3ccc(Cl)cc3)C2=O)cc(OC)c1OC (stereo unspecified) | . | . | / | . | .
Cc1ccc(NC(=O)c2sc3nc(N4CCOCC4)c4c(c3c2N)CC(C)(C)OC4)cc1 | 22.1 | . | . | . | .
